Screening data: PubChem, Johns Hopkins Ion Channel Center
Hits are enriched below; roughly 3.7% of the tested compounds scored in any of these assays.
KCNQ1 block: human KCNQ1 channel inhibition | B-score at 10 µM | AID 2642 | 310,000 compounds, 1.3% hits | CHO-K1 KCNQ1, FluxOR thallium flux fluorescence; hits give high values | P51787;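 active means compounds whose thallium flux B-score, printed positive for inhibition, exceeds three library SD while starting fluorescence stays within three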;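 further: channel opened by potassium depolarization with thallium stimulus after 20 min compound exposure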
KCNQ1 act: potentiators or activators of human KCNQ1 potassium channel. AID 2648. B-score at 10 µM. CHO-K1 KCNQ1, thallium flux FluxOR fluorescence; hits give high values. 310,000 compounds, 0.35% hits;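 active means fluorescence ratio B-score, a plate-corrected score, at least three library SD, with initial intensity B-score within 5 SD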
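Medium – assay buffer, equal DMSO in all wells · Material – CHO-K1 cell line with stable KCNQ1 potassium channel expression · Signal – kinetic FluxOR thallium fluorescence, 10-s 1-Hz baseline, 110-s post-stimulus read · Compound – single concentration per compound, DMSO matched to controls · Schedule – 37 °C overnight plating, 90-min dark dye load, 20-min compound pretreatment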
Kir21 block: Kir2.1 (mouse) channel inhibition; P35561; HEK293-Kir2.1, FluxOR thallium flux fluorescence; hits give low values; B-score at 10 µM; 310,000 compounds, 0.85% hits;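 active means fluorescence ratio B-score at or below minus 3 SD of library scores, with starting-brightness B-score within 2 SD, cut at about -4.2 in these data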;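 further: channel flux triggered by added potassium and thallium sulfate stimulus; B-score of peak minus minimum fluorescence over baseline after thallium stimulus; more negative B-score means stronger Kir2.1 block with less thallium influx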
KCNK9 inh: blocks the human KCNK9 two-pore domain potassium channel; Q9NPC2; HEK293 KCNK9, FluxOR thallium flux fluorescence; hits give low values; B-score at 10 µM; 310,000 compounds, 1.2% hits; AID 488922;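 active means ratio B-score over 3 SD below the library mean, with starting fluorescence within 5 SD of its mean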;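 further: negative B-score means less thallium flux so channel inhibition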
Target sequence (Q9NPC2 whole entry, looked up, the tested form may be a part): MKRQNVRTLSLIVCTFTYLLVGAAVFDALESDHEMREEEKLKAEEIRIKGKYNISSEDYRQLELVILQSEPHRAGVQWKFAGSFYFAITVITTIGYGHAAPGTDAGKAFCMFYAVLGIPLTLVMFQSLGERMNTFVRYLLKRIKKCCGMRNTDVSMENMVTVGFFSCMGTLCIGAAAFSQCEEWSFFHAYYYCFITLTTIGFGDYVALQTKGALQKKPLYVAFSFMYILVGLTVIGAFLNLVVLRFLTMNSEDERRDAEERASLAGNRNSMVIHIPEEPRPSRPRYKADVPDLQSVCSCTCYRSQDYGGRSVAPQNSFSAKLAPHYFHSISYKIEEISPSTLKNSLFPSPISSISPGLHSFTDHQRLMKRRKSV
KCNK3 inh: human KCNK3 channel inhibition, primary screen. O14649. CHO-KCNK3 thallium flux, FluxOR fluorescence; hits give low values. B-score at 10 µM. 340,000 compounds, 0.84% hits. AID 602410;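 active means B-score under library mean minus 4 SD, starting fluorescence ratio at most library mean plus 5 SD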;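 further: more negative B-score means stronger inhibition of thallium flux through KCNK3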
hERG rescue: shields human hERG channel from block by proarrhythmic agents; Q12809; CHO-hERG, FluxOR thallium flux, dofetilide IC70 present; activation (rescue from dofetilide block), less the hit threshold, % at 10 µM; 310,000 compounds, 0.51% hits; AID 1511;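 active means activation above the mean of controls blocked by dofetilide plus 5 SD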;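 further: thallium influx through hERG after potassium depolarization seen as dye fluorescence rise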
Numbers stand for hits; – = inactive; · = not tested or not shown.

SMILES	KCNQ1 block	KCNQ1 act	Kir21 block	KCNK9 inh	KCNK3 inh	hERG rescue
CS(=O)(=O)C1=NSC2=NC(=O)/C(=C\c3cccn3-c3ccccc3Cl)C(=N)N21	10	–	–	–	–	–
COc1cc(OC)c(C2=NOC(C(=O)N3CCc4ccccc4C3)C2)cc1Cl (centres undefined)	–	–	–	–	–	–
O=C(c1ccc(-c2ccc(Cl)cc2)o1)N1CCN(c2ccc([N+](=O)[O-])cc2Cl)CC1	7	–	–	–	–	–
CCCCCn1nc(C(=O)N2CCc3ccccc32)c2ccccc2c1=O	·	·	·	·	-10.2	·
COc1ccc(C(=O)N2CCNC(=O)C2CC(=O)Nc2cc(Cl)ccc2OC)cc1 (centres undefined)	–	–	–	–	–	–
CCOC(=O)C1CCCN(C(=O)COc2ccc(N(C)S(=O)(=O)c3ccc(F)cc3)cc2)C1 (centres undefined)	–	–	–	–	–	–
O=C(c1ccccc1)n1ccc(-c2cnc(-c3ccccc3)s2)n1	–	–	–	–	–	–
CCc1nc(N2CCCCC2)c2oc3ccccc3c2n1	–	–	–	–	–	–
CSC1=C(C#N)C(c2ccccc2Cl)C2=C(N1)c1ccccc1C2=O (centres undefined)	–	–	–	–	–	–
CCOC(=O)c1ccc(-c2csc(NC(=O)CN3CCC(C)CC3)n2)cc1	–	–	–	–	–	–
Nn1c(Cc2cccc3ccccc23)nnc1SCCOc1ccc(F)cc1	–	–	–	-7.9	–	–
COc1ccc(NS(=O)(=O)c2cccc3nsnc23)cc1OC	–	–	–	–	–	–
CCCCCNCC(=O)Nc1cc(C(F)(F)F)ccc1OCCOC	–	–	–	-8.5	–	–
Cc1sc2nc(CSc3nnc(Cc4cccs4)n3C3CCCCC3)[nH]c(=O)c2c1C	–	–	–	–	–	–
Cc1ccc(CNC(=O)COC(=O)c2ccc(S(=O)(=O)NCc3ccco3)cc2)cc1	·	·	·	·	–	·
CC(C)(C)OC(=O)NCCc1nnc(SCc2cccc(Cl)c2)o1	–	–	-12	–	–	–
O=P(CCCCCCCCCP(=O)(c1ccccc1)c1ccccc1)(c1ccccc1)c1ccccc1	–	–	–	-7.2	–	–
CCS(=O)(=O)c1nc(S(=O)(=O)c2ccc(Cl)cc2)c(NCCN2CCOCC2)s1	–	–	–	–	–	–
Cn1c(CNc2nc(-c3ccccc3)cs2)nnc1SCC(=O)OC1CCCCC1	–	–	-5.36	–	–	–
COc1ccc([N+](=O)[O-])cc1N(CC(O)CN(CC(C)C)CC(C)C)S(=O)(=O)c1ccccc1 (centres undefined)	–	–	–	-6.7	–	–
CCCC[C@@H]1CN=C(N)N1CC(C)(C)C	–	–	–	–	–	–
COc1cc(OC)cc(N2C(=O)CSCC2=O)c1	–	–	–	–	–	–
CC(NCc1cc(Br)ccc1OCC(=O)NCc1ccccc1)c1ccccc1 (centres undefined)	6	–	-16	–	–	–
Cc1cccc2c(C(=O)N3CCN(c4ccccn4)CC3)cc(-c3cccc(Br)c3)nc12	–	–	–	–	–	–
COc1cccc(OC)c1OCCCCCc1c(C)n[nH]c1C	–	–	-4.5	–	–	–
SMILES	KCNQ1 block	KCNQ1 act	Kir21 block	KCNK9 inh	KCNK3 inh	hERG rescue
O=C(CNc1cc(S(=O)(=O)N2CCOCC2)ccc1NCC1CCCO1)Nc1ccc(F)c(F)c1 (centres undefined)	–	–	–	–	–	–
CCN(CC)CCn1c(OC)cc(=O)[nH]c1=O	–	7	–	–	–	–
CN1CC=C2C(C#N)=C(N)C(C#N)(C#N)C(c3cccc(Cl)c3Cl)C2C1 (centres undefined)	6	–	–	–	–	–
CC(=O)N1CCOc2ccc(S(=O)(=O)N3CCN(c4cc(C)ccc4C)CC3)cc21	–	–	–	–	–	–
COc1ccc(C(=O)NCCSc2ccccc2)cc1	–	–	–	–	–	–
COc1ccc(/C=N/N(Cc2ccccc2)c2ccccc2)cc1O	6	–	–	–	–	–
O=C(NC1CCN(Cc2ccccc2)CC1)c1ccc(Cl)cc1Cl	–	–	-6.5	–	–	–
CSc1ccc(-c2nc3cnccn3c2Nc2ccc3c(c2)OCO3)cc1	–	–	–	–	–	–
COc1cccc(CN2CCN(C(=O)c3cccc4ccccc34)CC2)c1	–	–	–	–	–	–
CC1=CC(C)(C)n2c(O)c(N=N)c3cc(C)cc1c32	–	–	-8.69	–	–	–
CN1CCN(c2ccc(NC(=O)CSc3nnnn3-c3ccccc3Cl)cc2)CC1	–	–	–	–	–	–
CCC(=O)NC(=S)NNC(=O)c1ccc(OC)cc1	–	–	–	-7.2	–	–
Nc1c(C(=O)c2ccccc2)oc2ccccc12	–	–	–	–	–	–
COc1cc(NC(=O)COc2cc(O)c3c(c2)OC(C)(C)CC3=O)cc(OC)c1OC	9	–	–	–	–	–
CCOc1ccc(/C=C/C2=Cc3c(sc(NC(=O)CSc4n[nH]c(N)n4)c3C#N)C(C)(C)C2)cc1	–	–	–	–	-8.8	–
Cc1ccccc1NC(=O)Cc1nc(COC(=O)CCNS(=O)(=O)c2ccccc2)cs1	–	–	–	–	–	–
COc1ccc(CC(=O)Nc2nc(C(C)(C)C)cs2)cc1	–	–	-8.2	–	–	–
O=C(Nc1cccc(NC(=O)c2cccc(Cl)c2)c1)c1cccnc1	–	–	–	–	–	–
CCN(CC)C(=O)c1cc2sc3ccccc3c2s1	–	–	–	-7.5	–	–
COc1ccc(C(=O)NC(=S)NC(C)(C)C)cc1Br	–	–	–	–	–	–
CC(Sc1ccc(Cl)cc1)C(=O)Nc1ccccc1-c1ccccc1 (centres undefined)	–	–	–	–	–	–
CCCCOc1ccccc1N	–	–	–	–	–	5.9
S=C(Nc1cccc(Br)c1)c1ccccc1	–	–	–	–	–	–
COC(c1ccccc1)c1c(-c2ccccc2)nn(C)c1Cl (centres undefined)	–	–	-4.8	–	–	–
CS(=O)(=O)N(CC(=O)NCCSCc1cccc(Cl)c1)c1ccc(F)cc1	–	–	–	–	–	–
SMILES	KCNQ1 block	KCNQ1 act	Kir21 block	KCNK9 inh	KCNK3 inh	hERG rescue
NC(=O)c1ncn([C@@H]2O[C@H](CO)[C@@H](O)[C@H]2O)c1O	–	–	–	–	–	–
CC(C)c1ccc(/C=C/C(=O)NC(=S)Nc2ccc(CN3CCOCC3)cc2)cc1	9	–	–	–	–	–
CCCN(CCC)c1nc(N(CCC)CCC)[nH]c(=O)n1	–	–	–	–	–	–
CCOC(=O)C1CCCN(C(=O)C(C)(C)Oc2ccc(Cl)cc2)C1 (centres undefined)	–	–	-5.04	–	–	–
Cn1c(CNC(=O)c2ccccc2F)nnc1SCc1nc2ccccc2c(=O)[nH]1	–	–	–	–	·	6.8
CC(=O)Nc1ccc(OCC(=O)N2CCc3ccccc3C2)cc1	–	–	–	–	–	–
CC(C)Cc1ccc(C(=O)NCc2ccc3c(c2)OCO3)o1	–	–	–	–	–	–
CC(C)c1ccc(-c2csc3ncnc(N4CCN(C)CC4)c23)cc1	–	–	–	–	–	–
Cc1cc(OCc2cc(C(=O)N(C)Cc3ccccn3)no2)cc(C)c1Cl	–	–	–	–	–	–
Cc1ccc2[nH]c3c(=O)n(CCCN4CCN(C)CC4)cnc3c2c1	–	–	–	–	–	–
